# Ecoli rRNA inh = selective bacterial rRNA inhibition in E. coli; E. coli WT GFP vs humanized-ribosome RFP mutants, fluorescence, 24 h; hits give low values; DMSO median 0, no signal -100; actives 1.6% (n = 350,000); GFP signal change (wild-type ribosome), % (no concentration beside the values);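 active = significant combined selectivity score with lowered wild-type GFP, culture density cut under 30%, mutant RFP and density less affected; inactive = any of these conditions unmet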
# hiPSC survival = hiPSC single-cell survival enhancement; ATPlite luminescence; 100% = ROCK inhibitor wells, 0% = DMSO; survival enhancement, % at 20 µM; actives 0.044% (n = 360,000); in the data active = survival enhancement above about 18%;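 note: cells exposed to compounds for 16 hours before the ATP read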
# SKN-1 inh = C. elegans SKN-1 inhibition; C. elegans VP596 Pgst-4::GFP/RFP ratio, acrylamide-induced, 24 h; actives 0.49% (n = 360,000); inhibition, % at 21.8 µM; AID 624304;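 active = interference check ratio from 0.5 to 1.5 plus GFP to RFP signal ratio inhibition reaching or exceeding a fixed threshold, cut at about 30% in these data, passing the limit was not always enough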
# MT1-MMP act inh = MT1-MMP (human) activation inhibition | P50281 | HT1080 RFP-PRO-GFP cells, GFP/RFP ratio fluorescence, overnight; percent of plate control window, DMSO zero | GFP/RFP ratio change, % at 20 µM | actives 0.061% (n = 360,000) | AID 651647;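 active = GFP/RFP ratio change of at least 30% with cell ATP level not reduced by more than half and red fluorescence within 50% of control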
#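 Assay system – RFP-PRO-GFP reporter HT1080 cells · Compound dosing – single dose of 20 µM compound, 1% DMSO final · Incubation – overnight compound exposure at 37 °C · Measure – GFP/RFP fluorescence ratio · Benchmarks – DMSO wells and RFP-L50D-GFP cells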
# DAGLB inh = diacylglycerol lipase beta (human) inhibition | inhibition, % at 5.17 µM | Q8NCG7 | AID 504411 | actives 0.059% (n = 340,000) | HEK293T DAGLB membrane lysate, EnzChek fluorogenic substrate; in the data active = inhibition above about 34%;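 note: 0% = enzyme with vehicle and 100% = wells lacking enzyme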
# Target sequence (Q8NCG7 whole entry, looked up): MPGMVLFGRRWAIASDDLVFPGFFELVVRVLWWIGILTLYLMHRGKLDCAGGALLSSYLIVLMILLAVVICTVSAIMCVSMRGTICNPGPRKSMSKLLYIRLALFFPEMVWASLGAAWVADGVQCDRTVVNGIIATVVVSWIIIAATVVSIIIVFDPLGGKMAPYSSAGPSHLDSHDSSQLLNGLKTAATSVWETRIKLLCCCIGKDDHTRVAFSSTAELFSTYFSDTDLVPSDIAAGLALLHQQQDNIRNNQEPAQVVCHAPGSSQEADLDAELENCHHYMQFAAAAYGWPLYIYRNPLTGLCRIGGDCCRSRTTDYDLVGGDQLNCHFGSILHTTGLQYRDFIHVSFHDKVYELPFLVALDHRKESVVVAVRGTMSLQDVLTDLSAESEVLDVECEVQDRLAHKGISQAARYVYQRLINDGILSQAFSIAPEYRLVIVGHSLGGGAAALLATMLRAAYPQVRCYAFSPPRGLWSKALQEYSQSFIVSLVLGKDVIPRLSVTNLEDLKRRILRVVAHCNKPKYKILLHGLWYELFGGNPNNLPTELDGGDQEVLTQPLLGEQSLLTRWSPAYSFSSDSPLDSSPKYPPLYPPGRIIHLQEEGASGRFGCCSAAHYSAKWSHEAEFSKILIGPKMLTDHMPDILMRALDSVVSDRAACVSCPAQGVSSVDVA
# Cneo AK release = Cryptococcus neoformans lysis via adenylate kinase release; C. neoformans lysis, adenylate kinase release luminescence, 4 h; normalised: neutral wells 0, clomiphene wells 100; lysis activity, % at 15 µM; actives 0.2% (n = 360,000);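 active = mean lysis activity across replicates of at least 80%, whatever share of replicates individually reach that level; inactive = mean lysis activity below 80%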
#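 Material – Cryptococcus neoformans yeast cells · Quantity – 5 × 10^6 yeast cells/mL · Buffer or medium – YPD medium · Compound – single dose · Timing – 4 h static compound exposure, 37 °C, read 1 h post-reagent · Signal – adenylate kinase release luminescence · Read-out basis – lysis from increased AK signal · Benchmarks – Clomiphene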
# The depositor's hits bear a star; x = no result shown; ! = not active in a repeat. An excerpt weighted towards active compounds, which were near 1.8% of everything screened.
SMILES,Ecoli rRNA inh,hiPSC survival,SKN-1 inh,MT1-MMP act inh,DAGLB inh,Cneo AK release
COc1cccc(NC(=O)N2C[C@H](O)COC[C@H]3O[C@@H](CC(=O)NC4Cc5ccccc5C4)CC[C@@H]32)c1,2.0,x,x,x,x,-0.7
CC(C)(C)C1CCC(=NOC(=O)c2ccc(F)cc2)CC1 (stereo not drawn),-41.4*,0.9,18.6,1.6,-11.8,x
Cc1ccc(C2=NN(S(C)(=O)=O)C(c3ccc4c(c3)OCO4)C2)cc1 (stereo not drawn),7.9,-1.6,38.2*,4.8,0.7,x
Cc1cc2c([nH]c3ccccc32)c(C)n1,-36.9,0.5,-1.7,2.6,0.3,1.0
O=[N+]([O-])c1ccc(-c2csc(NN=C3CCCC3)n2)cc1,-21.9*,2.2,15.8,0.9,-0.1,1.7
C[C@H]1CN([C@@H](C)CO)C(=O)c2cc(NC(=O)Nc3cccc4ccccc34)ccc2O[C@H]1CN(C)C(=O)Nc1ccccc1,-0.7,x,x,x,x,-2.1
Cc1cccc(NC(=O)NNC(=O)c2ccc3ccccc3c2O)c1,-11.5,-0.1,9.1,2.3,3.5,-0.4
O=C(CSc1ncnc2scc(-c3ccc(Cl)cc3)c12)NCc1ccc2c(c1)OCO2,x,-1.8,46.5*,-2.4,-1.8,-0.7
CC(C)NC(=O)N1Cc2cc(C(=O)NC3CCCCC3)nc(-c3cccc(-c4cccnc4)c3)c2[C@@H]1CCO,-40.3*!,-0.9,14.4,-3.0,x,x
COc1ccc(-c2c3c(nc4sc(C(=O)Nc5cc(C)on5)c(N)c24)CCC3)cc1,x,-0.1,8.4,-16.9,-1.4,-9.6
CNC(=S)N(Cc1ccc(Cl)cc1)Cc1cccs1,-43.2*,0.9,-3.7,-3.9,-2.5,-0.1
CC(=O)NCCc1cc2cc(C)c(C)cc2[nH]c1=O,x,-1.1,32.0*,5.0,0.0,x
CCCNC(=O)Nc1ccc2c(c1)C(=O)N(C)[C@@H]1CC[C@@H](CC(=O)NC3CCC3)O[C@H]1CO2,1.8,x,x,x,x,2.5
O=C(Nc1nc(-c2ccc(Cl)cc2)cs1)C1=COCCO1,-16.6,-0.3,21.0,1.0,-7.7,-2.0
C[C@@H]1CN([C@H](C)CO)C(=O)Cc2cc(NC(=O)Cn3cnnn3)ccc2O[C@@H]1CN(C)C(=O)Nc1cccc2ccccc12,5.5,x,x,x,x,-6.0
CCN1CCN(C(=O)c2c(-c3c(F)cccc3Cl)noc2C)CC1,x,-3.5,-5.8,-3.8,0.6,0.6
O=C(O)c1cccc(Nc2cc(Cl)c3nonc3c2[N+](=O)[O-])c1,-13.2,2.4,10.8,1.2,-0.1,x
COc1cccc(S(=O)(=O)N[C@@H]2C=C[C@@H](CC(=O)NCc3ccc(F)cc3)O[C@@H]2CO)c1,-0.2,x,x,x,x,-7.9
CCOc1ccc(NC(=O)COn2nnc3ccc(S(=O)(=O)N4CCOCC4)cc32)cc1,-29.4*,-3.7,2.8,0.5,-0.4,x
CC(C)CCNC(=O)NC(=O)COC(=O)/C=C/c1cccc([N+](=O)[O-])c1,10.6,0.9,14.1,4.4,0.1,-4.6
CN1C(=O)c2cc(NC(=O)c3cccc(F)c3)ccc2OC[C@H]2O[C@@H](CC(=O)N3CCc4ccccc4C3)CC[C@@H]21,-26.2*,x,x,x,x,3.9
CO[C@@H]1CN(C)C(=O)c2ccc(NS(=O)(=O)c3ccc(Oc4ccccc4)cc3)cc2OC[C@H](C)NC[C@H]1C,1.1,x,x,x,x,98.9*
CCOc1ccc(NC(=O)Nc2ccc(Br)cn2)cc1,7.7,-0.7,19.3,1.8,-2.2,x
CO[C@H]1CN(C)C(=O)c2ccc(NC(=O)Nc3c(C)noc3C)cc2OC[C@@H](C)NC[C@@H]1C,3.3,x,x,x,x,11.8
COc1ccc(CNC(=O)CNC(c2ccccc2)c2ccccc2)cc1OC,-28.0*,-0.3,7.3,3.4,-0.7,0.4
SMILES,Ecoli rRNA inh,hiPSC survival,SKN-1 inh,MT1-MMP act inh,DAGLB inh,Cneo AK release
CCn1c(SCc2ccc(F)cc2)nc2c(c1=O)SCC2,-30.9*,-0.9,1.0,-2.2,-4.9,x
COc1cccc(-c2csc(NC3OC(=O)c4c3ccc(OC)c4OC)n2)c1 (stereo not drawn),0.8,-0.3,6.7,0.6,x,-2.4
COc1cccc(S(=O)(=O)N(C)C[C@@H]2Oc3ncc(-c4cccc(F)c4)cc3C(=O)N([C@H](C)CO)C[C@@H]2C)c1,2.9,x,x,x,x,112.4*
COc1cc(C(=O)Nc2nc(-c3cccs3)cs2)cc(OC)c1OC,-29.9*,0.7,3.4,-10.0,-3.6,-2.1
Cc1ccnn1CC(=O)N/N=C/c1c[nH]c2ccccc12,-39.0*,0.5,0.0,-1.5,3.6,-1.8
CCCCC(=O)N1CCN(c2nc3ccc(Br)cc3s2)CC1,-19.6*,0.6,12.7,-3.1,-0.4,11.0
COc1ccccc1NC(=O)N[C@@H]1CC[C@H](CCn2cc(-c3ccccc3OC)nn2)O[C@H]1CO,-0.4,x,x,x,x,106.6*
C/C=C/c1ccc2c(c1)O[C@@H](CN(C)C(=O)C1CCC1)[C@@H](C)CN([C@H](C)CO)S2(=O)=O,-3.1,x,x,x,x,x
COc1ccc(OC)c(NC(=O)COC(=O)c2c3c(nc4ccccc24)CCCC3)c1,-27.5*,4.3,3.1,6.3,-13.4,-0.8
O=[N+]([O-])c1ccc(/C=N/N2CCN(Cc3ccccc3)CC2)cc1,-16.0*,-0.4,8.8,3.4,-4.3,-3.4
CCN(CC(=O)Nc1cccc(OC)c1)CC(=O)Nc1ccc(Br)c(C)c1,-54.0*,0.7,8.8,4.9,-8.8,-0.2
CCN(CC)CCOC(=O)c1ccc(NC(=O)CCCN2C(=O)/C(=C\c3cccs3)SC2=S)cc1,-26.6*,1.3,38.6*,-0.4,1.0,5.6
C[C@@H]1CN([C@H](C)CO)S(=O)(=O)c2ccc(C#Cc3ccncc3)cc2O[C@H]1CN(C)S(=O)(=O)c1ccccc1,x,x,x,x,x,0.5
COc1cc(-c2nnc(SCC(=O)c3ccccc3)o2)cc(OC)c1OC,-24.6*,0.0,-11.3,21.7,-6.7,-0.3
Cc1ccc2oc(=O)n(CCOc3ccccc3C)c2c1,11.7,-0.1,-3.9,-6.2,-14.4,3.7
CCOc1cccc(/C=C/c2ccc3cccc(O)c3n2)c1O,-54.4,-0.6,0.8,-4.3,3.0,-5.2
CN1CCN(/N=C/c2ccc(OCc3ccccc3)cc2)CC1,6.6,-0.5,50.5*,-0.1,5.0,4.1
Fc1ccc(C(Nc2ccccn2)c2c[nH]c3ccccc23)cc1 (stereo not drawn),-3.7,-3.0,3.4,-3.6,-0.7,x
COc1ccc(C(=O)NNC(=O)c2cccc(F)c2)cc1,-23.2*,-0.6,-1.3,1.1,0.4,x
CNc1nc(Cl)nc(NC(C)(C)C)n1,x,17.3*,0.2,-0.8,-0.6,0.8
CCC(=O)N[C@H]1CC[C@@H](CC(=O)OC)O[C@@H]1CO,7.2,x,x,x,x,-0.9
CCN(CC)CCCN(C(=O)c1ccc(OC)cc1)c1nc(-c2ccc(OC)cc2)cs1,-35.1*,0.2,6.1,-5.3,1.1,0.3
CCO[C@H]1OC(C(=O)N2CCN(Cc3ccc4c(c3)OCO4)CC2)=C[C@@H](c2ccc3c(c2)OCO3)[C@@H]1CCCO,-22.5*,1.9,-3.0,1.1,0.8,0.2

# Bioassay records deposited in PubChem by several laboratories.
